Diaph act CS: compounds boosting diaphorase resazurin reduction – biochemical, uHTS, resorufin fluorescence, counter-screen for diaphorase-coupled primary assays, primary screen; AID 1229, 2008; activation factor at 20 µM; Diaphorase/resazurin coupled assay, 16 min; active compounds read high; 1 = vehicle wells, 0 = NADH-free wells; 190,000 compounds, 0.005% hits;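 active = diaphorase activity raised at least twofold by the compound at 20 µM; inactive = activation factor below 2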
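System – purified diaphorase enzyme from Clostridium kluyveri · Input – enzyme 0.07 U/mL final · Also added – final NADH 0.114 mM, resazurin 0.1 mM · Measured by – fluorescence of resorufin, 544 nm excitation, 590 nm emission · Timing – 16 min enzyme reaction, ambient temperature · Measure – resorufin increase flagging diaphorase activators or reducers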
Diaphorase inh: diaphorase inhibitors and chemical oxidizers, primary screen, counter-screen for diaphorase-coupled primary assays, biochemical, uHTS, resorufin fluorescence; diaphorase resazurin-to-resorufin fluorescence, NADH, 16 min; bacterial (C. kluyveri) enzyme, not human; inhibition, % at 20 µM; 190,000 compounds, 0.69% hits; AID 1217, 2008;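 active = primary screen inhibition at 20 µM above a set limit, cut at about 50% in these data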;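 note: plate controls were DMSO with full reaction for no effect and wells lacking NADH for full effect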
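material = Clostridium kluyveri diaphorase enzyme | amount = 0.14 U/mL diaphorase, enzyme working solution | schedule = incubation 16 min, room temperature | detection = fluorescence of resorufin formed from resazurin, Ex 544/Em 590 nm | benchmarks = positive control minus NADH, DMSO neutral control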
G6PDH CS: L. mesenteroides G6PDH inhibitors, counter-screen for G6PDH-coupled screening assays, biochemical, Leuconostoc mesenteroides enzyme; glucose-6-phosphate dehydrogenase [Leuconostoc mesenteroides]; Purified L. mesenteroides G6PDH, diaphorase/resazurin coupled fluorescence, 45 min; inhibition, % at 5 µM; 200,000 compounds, 0.12% hits
PfG6PD inh: PfG6PD enzyme inhibitors, primary screen, biochemical, fluorescence intensity, uHTS | AID 504690, 2011 | 350,000 compounds, 0.78% hits | glucose-6-phosphate dehydrogenase-6-phosphogluconolactonase (Plasmodium falciparum 3D7) | PfGluPho enzyme, NADPH resazurin-diaphorase fluorescence | inhibition, % at 20 µM;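 active = inhibition reaching at least a set limit at 20 µM in the primary screen, cut at about 59% in these data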;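 note: 0% = DMSO wells with substrate and 100% = DMSO wells lacking glucose-6-phosphate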
L major viab: Leishmania major promastigote growth inhibition, primary screen; inhibition, % at 10 µM; 200,000 compounds, 9% hits; AID 1063, 2008; Leishmania major promastigotes, resazurin fluorescence viability;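 note: promastigotes grown with compound for 44 hours at 28 °C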
DTT redox prof: compounds producing H2O2 with reducing agent – biochemical, NIH compound library profiling, artefact control for MLSCN library redox annotation, primary screen; DTT-dependent redox cycling H2O2, phenol red/HRP absorbance; 100% = 100 µM peroxide control, 0% = buffer; activation, % at 10 µM; 200,000 compounds, 0.03% hits; AID 878, 2007;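 active = activation of at least 50% relative to the plate's high and low controls in the primary single-dose screen; inactive = activation below 50%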;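 note: compound incubated with DTT at 0.8 mM final as the reducing agent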
Starred values were filed as active, the others as inactive; nt = not tested or not shown. Many of the other results were omitted from the sample, so hits are more common in it than they were. Cut-off read from the data, not from the text of the source, unless noted: active = inhibition above about 50%; inactive = the rest.

SMILES	Diaph act CS	Diaphorase inh	G6PDH CS	PfG6PD inh	L major viab	DTT redox prof
COc1ccccc1C(=O)C1CCCN(Cc2ccc(Oc3ncccn3)cc2)C1 (stereo not drawn)	0.9	10.8	7.0	1.7	-1.5	-0.1
O=C(Nc1cccc(S(=O)(=O)N2CCCCC2)c1)c1ccc2c(=O)n3c(nc2c1)CCCCC3	0.9	13.9	-51.8	56.1	49.4	-0.1
Cc1onc(-c2ccccc2)c1C(=O)NC(=S)NNC(=O)c1ccc(O)cc1	0.8	18.5	2.2	-23.2	-0.1	0.2
Cc1ccccc1N/N=C/c1sc(=O)n(Cc2cccc(C(=O)O)c2)c1Cl	nt	nt	nt	-8.2	nt	nt
CC1CCCN(CC(=O)Nc2ccc(S(=O)(=O)N3C(C)CCCC3C)cc2)C1 (stereo not drawn)	nt	nt	nt	13.8	nt	nt
CCCCCCCCCn1c2c(c(=N)c3c1CCC3)CCC2	1	-4.8	3.2	-19.5	100.4*	0.4
O=C(Oc1cccc(NC2=NS(=O)(=O)c3ccccc32)c1)c1cccnc1	0.7	27.1	8.2	5.5	-4.0	0.2
O=C(NCc1ccccc1)c1ccc2c(=O)[nH]c3c(C(=O)NCC4CCCO4)sc(=S)n3c2c1 (stereo not drawn)	0.3	69.5*	-1.9	17.2	5.8	-0.2
O=C(CC1S/C(=N/N=C/c2c[nH]c3ccccc23)NC1=O)Nc1ccccc1 (stereo not drawn)	0.9	11.4	-4.6	1.7	78.7*	-0.2
CC(C)CC(=O)Nc1ccc(F)c(Cl)c1	0.8	19.3	4.0	-2.8	60.2*	1.4
N=c1c(C(=O)NCc2ccc(F)cc2)cc2c(=O)n3ccccc3nc2n1CCCN1CCOCC1	1.1	-10.6	4.5	-19.1	60.1*	-0.5
CN1CCN(c2ccc(NC(=O)CN3CCOCC3)cc2F)CC1	1.2	-15.8	8.7	8.2	-11.5	-1.8
COc1ccc(/C=C/C(=O)c2cc(Br)ccc2OC(=O)c2ccco2)cc1OC	1	-0.9	0.2	18.7	78.6*	-0.3
COc1ccc(/C=C(/C#N)C(=O)Nc2ccccc2C)cc1C(=O)O	1	-0.2	0.4	-6.7	59.1*	-0.1
COC(CN(C(=O)CCl)C(C(=O)NC1CCCCC1)c1ccc(Cl)cc1)OC (stereo not drawn)	1	0.0	-4.7	1.9	80.6*	-0.3
COc1ccc(NS(=O)(=O)c2cc(NC(=O)/C=C/c3cc(OC)ccc3OC)ccc2N2CCCCC2)cc1	0.8	18.0	0.0	1.2	92.1*	0.5
CCCn1c(C)cc(C(=O)COc2ccc(S(=O)(=O)N(CC)CC)cc2[N+](=O)[O-])c1C	1	0.0	3.0	5.3	83.5*	-0.6
Cc1cc(/C=N/NC(N)=S)c(C)n1-c1ccc(Br)cc1	1.1	-10.9	7.7	18.5	99.5*	-1.7
O=C(CN1CCN(C2CCCCC2)CC1)NCCC1=CCCCC1	0.8	18.3	5.6	4.4	94.0*	-0.1
CCN(C(=O)COC(=O)CCC(=O)c1cccs1)c1ccccc1	nt	nt	nt	-6.4	nt	nt
COc1ccc(OC)c2sc(N(CCN(C)C)C(=O)c3ccc4ccccc4c3)nc12	nt	nt	nt	16.6	nt	nt
CC/C(O)=C1\C(=O)CC(c2ccccc2)CC1=NC(C)C (stereo not drawn)	0.8	15.8	-3.2	18.1	59.2*	0.0
CSCC[C@H](NC(=O)c1ccc(OCC2CCCO2)cc1)c1nc2ccccc2[nH]1 (stereo partly drawn)	nt	nt	nt	3.8	nt	nt
COc1ccc(C(C(=O)NC(C)(C)C)N(Cc2ccccc2)C(=O)CCC(=O)Nc2cc(C)on2)cc1 (stereo not drawn)	0.9	7.4	12.8	6.4	95.3*	-0.2
OCCNCCCCOc1cccc(Br)c1	1	0.1	15.6	0.3	88.5*	-0.3
SMILES	Diaph act CS	Diaphorase inh	G6PDH CS	PfG6PD inh	L major viab	DTT redox prof
C[C@@H]1CNC(=O)c2c(C(=O)NCC(=O)OC(C)(C)C)ncn21	nt	nt	nt	13.4	nt	nt
Clc1cccc(-c2ccc(CNCCCN3CCOCC3)o2)c1	1	-3.7	16.8	-5.9	77.1*	-0.4
COCCNCCCOc1ccc(C(C)(C)c2ccccc2)cc1	1	-4.1	2.2	-29.4	98.6*	0.0
CCCC(=O)NCCc1cc(OC)c(OC)cc1Br	0.9	10.5	8.4	10.2	-5.4	-0.4
O=C(CCNS(=O)(=O)c1ccc(Br)s1)NC1CCCC1	1	-4.2	3.3	-5.9	-6.8	-1.5
C[C@@H]1CCCCO[C@@H](CN(C)C(=O)CCC(F)(F)F)[C@@H](C)CN([C@H](C)CO)C(=O)c2cc(N(C)C)ccc2O1	nt	nt	nt	31.4	nt	nt
CCOC(=O)C1(Cc2ccccc2)CCN(CC2CC=CCC2)CC1 (stereo not drawn)	0.9	6.8	2.5	19.7	79.7*	-0.1
CC1CC(C)CN(c2cc3c(cc2[N+](=O)[O-])C(=O)N(c2ccccc2)C3=O)C1 (stereo not drawn)	0.9	7.0	3.8	4.6	84.9*	0.4
Cc1ccc(S(=O)(=O)N2CCN(S(=O)(=O)c3ccc(C)cc3)C2c2ccccc2)cc1	0.9	9.5	1.5	-9.3	19.0	0.2
CCN1CCN(C(=S)Nc2cccc(C(F)(F)F)c2)CC1	0.9	8.7	9.8	3.5	59.9*	-0.1
N#Cc1ccc(/C=C/C(=O)c2ccc3c(c2)OCO3)cc1	0.9	9.2	-4.9	-21.4	40.0	-0.2
COc1ccc(/C=C/CN2CCC(CO)(Cc3ccccc3Cl)CC2)cc1	1.1	-5.0	17.2	9.8	95.6*	0.7
CCCc1cc(=O)[nH]c(SCc2cc(Cl)ccc2OC(F)F)n1	0.8	19.4	4.8	-13.3	-1.8	-5.4
CCC(CO)NCc1ccc(OCC(=O)Nc2cccc(C(F)(F)F)c2)c(OC)c1 (stereo not drawn)	1	1.4	-3.6	8.5	95.1*	-0.5
O=C(Nc1ccc(CN2CCOCC2)cc1)c1ccc(Br)cc1	nt	nt	nt	12.8	nt	nt
Cc1cc(C)nc(SCC(=O)NC(=O)c2ccccc2O)n1	nt	nt	nt	10.3	nt	nt
Cc1sc2c(c1C)c(=O)nc1scc(C)n12	nt	nt	nt	nt	-0.8	-0.8
CC(Sc1nnc(-c2ccc(Cl)cc2Cl)n1Cc1ccccc1)C(=O)Nc1nccs1 (stereo not drawn)	0.8	17.2	5.6	-4.5	64.6*	1.2
COCCN(C(=O)c1cc(S(=O)(=O)N2CCCCC2)ccc1Cl)c1c(N)n(CC(C)C)c(=O)[nH]c1=O	nt	nt	nt	-13.8	nt	nt
COc1cccc2c(=O)c3cccc(N)c3[nH]c12	0.1	85.9*	28.3	10.7	23.0	0.1
CCOc1ccccc1OCCCC(=O)Nc1cccc(-n2cnnn2)c1C	nt	nt	nt	11.6	nt	nt
CCn1c2ccccc2c2cc(N)ccc21	0.8	24.5	21.5	11.4	78.3*	2.6

Source: PubChem
